Values after ≈ are worked out from the molar mass of the structure shown. Active and inactive are the calls of the source. No cut-off for these calls is given here.
Key:
Verticillium albo-atrum [1] = assay: Antifungal activity against Verticillium albo-atrum CGMCC 3.4306 after 48 hr by Alamar blue assay; format: functional; conditions: CGMCC 3.4306, 48 h
In short: (§1)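 NCCLS-based broth microdilution, run in triplicate. Fungi were kept on PDA, and the inoculum was grown in broth at 28 °C for 48 h, then set to a final 10^4 hyphae/mL in PDB. Samples were serially diluted from a 10 mg/mL DMSO stock, with 10% Alamar blue as indicator, and incubated at 28 °C for 48 h. Fluorescence was read at 544/590 nm. MIC was the lowest concentration giving complete growth inhibition.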

Fusarium verticillioides [2] = assay: Antifungal activity against Fusarium verticillioides CGMCC 3.2835 after 48 hr by Alamar blue assay; format: functional; conditions: CGMCC 3.2835, 48 h; in short: as §1
Fusarium oxysporum [3] = assay: Antifungal activity against Fusarium oxysporum CGMCC 3.2830 after 48 hr by Alamar blue assay; format: functional; conditions: CGMCC 3.2830, 48 h; in short: as §1
Alternaria longipes [4] = assay: Antifungal activity against Alternaria longipes CGMCC 3.2875 after 48 hr by Alamar blue assay; format: functional; conditions: CGMCC 3.2875, 48 h
In short: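 Run in triplicate per NCCLS recommendations. The strain was grown on PDA, and inoculum came from broth cultures (28 °C, 48 h), with a final suspension of 10^4 hyphae/mL in PDB. Samples were serially diluted from a 10 mg/mL DMSO stock, with 10% Alamar blue as indicator. After 28 °C for 48 h, fluorescence was read at Ex/Em 544/590 nm. MIC is the lowest concentration giving complete growth inhibition, taken from inhibition-versus-concentration plots.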

Fusarium graminearum [5] = assay: Antifungal activity against Fusarium graminearum CGMCC 3.2873 after 48 hr by Alamar blue assay; format: functional; conditions: CGMCC 3.2873, 48 h; in short: as §1
Alternaria longipes [6] = assay: Antifungal activity against Alternaria longipes CGMCC 3.2875 at 20 ug/ml after 48 hr by Alamar blue assay; format: functional, organism-based
Fusarium graminearum [7] = assay: Antifungal activity against Fusarium graminearum CGMCC 3.2873 at 20 ug/ml after 48 hr by Alamar blue assay; format: functional, organism-based
Fusarium oxysporum [8] = assay: Antifungal activity against Fusarium oxysporum CGMCC 3.2830 at 20 ug/ml after 48 hr by Alamar blue assay; format: functional, organism-based
Fusarium verticillioides [9] = assay: Antifungal activity against Fusarium verticillioides CGMCC 3.2835 at 20 ug/ml after 48 hr by Alamar blue assay; format: functional, organism-based
Verticillium albo-atrum [10] = assay: Antifungal activity against Verticillium albo-atrum CGMCC 3.4306 at 20 ug/ml after 48 hr by Alamar blue assay; format: functional, organism-based

Row | SMILES | MIC (Verticillium albo-atrum [1]) | MIC (Fusarium verticillioides [2]) | MIC (Fusarium oxysporum [3]) | MIC (Alternaria longipes [4]) | MIC (Fusarium graminearum [5]) | Activity (Alternaria longipes [6]) | Activity (Fusarium graminearum [7]) | Activity (Fusarium oxysporum [8]) | Activity (Fusarium verticillioides [9]) | Activity (Verticillium albo-atrum [10])
1 | CCc1c(OC)cc2c(c1O)C(=O)C=C(OC)[C@@]21C[C@@H](O)C(=O)O1 [PERENNIPORIDE A] | 20 mg/L (≈ 59.8 µM) | 20 mg/L (≈ 59.8 µM) | 10 mg/L (≈ 29.9 µM) | 10 mg/L (≈ 29.9 µM) | 20 mg/L (≈ 59.8 µM) | – | – | – | – | –
2 | COC(=O)Nc1nc2ccccc2[nH]1 [CARBENDAZIM] | 0.63 mg/L (≈ 3.3 µM) | 0.63 mg/L (≈ 3.3 µM) | 0.63 mg/L (≈ 3.3 µM) | – | 2.5 mg/L (≈ 13.1 µM) | inactive | – | – | – | –
3 | CCc1c(OC)cc2c(c1O)C(=O)C[C@]1(OC)OC(=O)[C@H](O)C[C@@]21O | – | – | – | – | – | inactive | inactive | inactive | inactive | inactive
4 | CCc1c(OC)cc2c(c1O)C(=O)C=C(OC)[C@@]2(O)C[C@@H](O)C(=O)OC | – | – | – | – | – | inactive | inactive | inactive | inactive | inactive
5 | CCc1c(OC)cc2c(c1O)C(=O)C[C@@]1(OC)O[C@@H](C(=O)OC)C[C@@]21O | – | – | – | – | – | inactive | inactive | inactive | inactive | inactive
